ChEMBL document CHEMBL4196162, “Target-Directed Self-Assembly of Homodimeric Drugs Against β-Tryptase” (ACS Med Chem Lett, 2018)
The source made the active and inactive calls. The calls are words filed in the database; no cut-off is given here.

Key:
[1] = Inhibition of recombinant human lung beta-tryptase using N-tert-butoxycarbonyl-Gln-Ala-Arg-AMC as substrate incubated for 3 hrs followed by substrate addition measured every 30 secs for 15 mins in presence of 10 pM of tryptase
In short: (§1)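 Purified tryptase tested at several enzyme concentrations. IC50 from nonlinear regression with no Hill slope constraint.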

[2] = Inhibition of recombinant human lung beta-tryptase using N-tert-butoxycarbonyl-Gln-Ala-Arg-AMC as substrate incubated for 3 hrs followed by substrate addition measured every 30 secs for 15 mins in presence of 1 nM of tryptase; in short: as §1
[3] = Inhibition of beta-tryptase in human HMC1 cells assessed as decrease in A23187-induced degranulation in cell lysates incubated for 2 hrs followed by A23187 addition measured after 1 hr; format: cell-based
In short: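 HMC1 human mast cell lysates tested for tryptase activity in the presence of inhibitor. IC50 and SEM from nonlinear regression with unconstrained Hill slope.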

Homo sapiens = species: Homo sapiens; assay: Reversal inhibition of recombinant human lung beta-tryptase assessed as recovery of enzymatic activity at 10 uM using N-tert-butoxycarbonyl-Gln-Ala-Arg-AMC as substrate measured over 216 hrs
[4] = Inhibition of beta-tryptase in human HMC1 cells assessed as decrease in A23187-induced degranulation in supernatant incubated for 2 hrs followed by A23187 addition measured after 1 hr; format: cell-based
In short: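 Cultured HMC1 human mast cells exposed to inhibitor (10 nM to 100 μM) for 2 h, then degranulated with 1 μM A23187 in PBS. After 1 h, supernatant tested for tryptase activity. IC50 and SEM from nonlinear regression with unconstrained Hill slope.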

[5] = Inhibition of recombinant human lung beta-tryptase using N-tert-butoxycarbonyl-Gln-Ala-Arg-AMC as substrate incubated for 3 hrs followed by substrate addition measured every 30 secs for 15 mins in presence of 100 pM of tryptase; in short: as §1

In the case of `NCc1cccc(C2CCN(C(=O)c3cccc(NC(=O)C(O)C4(O)CCC4)c3)CC2)c1` (stereo unspecified), the IC50 [1] is reported as 0.64 µM, the IC50 [2] is reported as 8.1 µM and the IC50 [3] is reported as 21.8 µM. The inhibition (Homo sapiens) was “Active”, the IC50 [4] was 137 µM and the IC50 [5] was 0.17 µM.
